Screening data (PubChem)
m5-HT2A agonist: agonists of mouse serotonin 5-HT2A receptor (HTR2A) | activation, % at 7.6 µM | 360,000 tested, 0.66% active | CHO-K1 mHTR2A beta-arrestin complementation, luminescence; percent of 30 µM serotonin response | P35363;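 active = activation above a run cutoff, the mean activation of all tested compounds plus 3 SD, cut at about 14% in these data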;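 also: 0% = plate median of compound wells and 100% = 30 µM serotonin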
NRP1-CendR mod: modulators of CendR peptide binding to human neuropilin-1; O14786; FAM-RPARPAR peptide binding to NRP-1, fluorescence polarization; inhibition, % at 25 µM; 360,000 tested, 0.85% active; AID 602438;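 active = inhibition or corrected inhibition above about 18%, plus a signal ratio from 0.5 to 1.5, limit read from the data, passing the limit was not always enough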
sPLA2-III inh: Inhibits HGIII-sPLA2 liposome hydrolysis, primary screen. AID 743126. inhibition, % at 12.2 µM. Q9NZ20. 370,000 tested, 0.56% active. QFRET BODIPY PC-A2 liposome hydrolysis, fluorescence;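 active = inhibition above mean plus 3 SD of compounds lying within the high and low control bounds, cut at about 19% in these data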;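 also: 0% = median of test compound wells and 100% = no enzyme DMSO wells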
Target sequence (Q9NZ20 whole entry, looked up): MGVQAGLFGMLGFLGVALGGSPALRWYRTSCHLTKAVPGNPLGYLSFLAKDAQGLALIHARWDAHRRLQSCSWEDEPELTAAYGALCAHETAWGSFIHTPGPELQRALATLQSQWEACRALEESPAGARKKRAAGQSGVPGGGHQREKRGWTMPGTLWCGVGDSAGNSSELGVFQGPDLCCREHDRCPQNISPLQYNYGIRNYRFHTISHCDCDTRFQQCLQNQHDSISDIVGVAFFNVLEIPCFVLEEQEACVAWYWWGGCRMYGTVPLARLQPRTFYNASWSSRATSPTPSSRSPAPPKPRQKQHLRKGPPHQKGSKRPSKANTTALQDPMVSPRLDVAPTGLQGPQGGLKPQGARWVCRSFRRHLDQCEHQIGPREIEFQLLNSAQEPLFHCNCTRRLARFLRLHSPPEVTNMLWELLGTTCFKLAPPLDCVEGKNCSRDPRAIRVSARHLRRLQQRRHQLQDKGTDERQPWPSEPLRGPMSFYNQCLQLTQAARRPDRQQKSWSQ
Arrestin-AP2 inh: human beta-arrestin and AP2 interaction inhibition | inhibition, % at 10 µM | FITC-arrestin peptide / GST-AP2 beads, flow cytometry; AP2 beta2 appendage carries R879A mutation | 340,000 tested, 0.31% active;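 active = inhibition above a set limit, near 3 SD of compounds lacking own fluorescence, cut at about 54% in these data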;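 also: plate controls were DMSO wells for no effect and 5 µM unlabelled arrestin peptide for full effect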
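Measured by: flow cytometry, FL1 (488/535 nm); Material: AP2 appendage R879A on GSH beads; Evaluation: percent response; Timing: pre-incubation 12 min, peptide binding 1 h, room temperature; Also added: 50 nM FITC-arrestin peptide; Medium: PBS with 0.05% Tween 20 and 0.1% BSA.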
M18AAP inhibitor: PfM18AAP enzyme inhibition; recombinant PfM18AAP, H-Glu-NHMec fluorogenic cleavage; inhibition, % at 7.35 µM; 290,000 tested, 1.2% active;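 active = inhibition above the campaign mean inhibition over all tested compounds plus 3 SD, cut at about 28% in these data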;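 also: 0% = plate median of test compound wells and 100% = 2 mM ZnCl2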
Lipid droplet: modulators of hepatic lipid droplet formation | AML12 mouse hepatocytes, oleate lipid droplets, BODIPY imaging | inhibition, % at 6.5 µM | 240,000 tested, 0.4% active | AID 1656;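 active = lipid droplet intensity inhibited by at least 50%, with more than 500 cells counted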
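Test system: AML12 hepatocytes (mouse); reagent: oleate loading, 100 µM; dosing: one dose, 6.5 µM compound; incubation: overnight exposure; signal: fluorescence imaging, 20x objective, two fields per well; read-out basis: % inhibition of corrected integrated BODIPY droplet signal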
Numbers without * were called inactive; / = not tested or not shown. Most compounds without a hit are left out; they make up all but 3.3% or so of the library.

SMILES	m5-HT2A agonist	NRP1-CendR mod	sPLA2-III inh	Arrestin-AP2 inh	M18AAP inhibitor	Lipid droplet
C#CC(=O)N(c1ccc(OC)cc1OC)C(C(=O)NC1CCCC1)c1cccs1 (stereo not drawn)	-5	-9	1	19	-15	123*
CC(C)NC(=O)N(C)C[C@H]1Oc2ccc(NC(=O)Nc3ccc4c(c3)OCO4)cc2C(=O)N([C@H](C)CO)C[C@@H]1C	-4	29*	5	32	/	/
O=C(CSc1nc2ccccc2c(=O)n1CCCN1CCOCC1)Nc1ccc(Br)cc1	-7	14	-13	-5	/	/
Cc1cccc(Cl)c1-n1nnnc1C1(C)CSCC(=O)N1Cc1ccc(F)cc1 (stereo not drawn)	/	/	-9	/	/	/
O=C(OCC#CCSc1nnc(-c2cccc3ccccc23)o1)c1ccc(F)cc1F	/	/	6	/	/	/
COc1ccc([C@H]2/C=C\CN(S(C)(=O)=O)[C@@H](C)C(=O)N2Cc2ccc(F)cc2)cc1	-4	22*	3	2	/	/
COC(=O)[C@]12C[C@H](CC(=O)NCc3ccc(C)o3)C(=O)N(Cc3ccc(Cl)cc3Cl)C1=C[C@H](C(C)C)O[C@@H]2C1CC1	/	/	-16	/	/	/
Cc1ccc(CN2CC(N3CCC[C@@H]3C)CS2(=O)=O)cc1 (stereo partly drawn)	/	/	6	/	/	/
CNc1c(C(=O)O)ccc2c1C(=O)c1ccccc1C2=O	-2	19	6	-5	0	12
O=C(Nc1ccc(F)cc1)c1cc(S(=O)(=O)Nc2ccc(F)cc2)cs1	-6	26*	-40	23	-9	/
NC(=O)N1c2ccccc2CC(=O)c2ccccc21	-3	35*	1	13	5	-5
COCCNc1nc(NCc2cccs2)nc2ccsc12	-1	10	5	/	/	/
O=C(C(=O)N1CCN(C(=O)c2ccccc2C(F)(F)F)CC1)c1cccc(C(F)(F)F)c1	/	/	-3	/	/	/
COc1ccc(OC)c(/C=N/NC(=O)CCc2c(C)n[nH]c2C)c1	3	13	-2	-3	-7	-11
O=S(=O)(c1cccc2ccccc12)N1CCSC1	7	30*	-2	26	/	-5
COc1cccc(N2C(=O)CC(Nc3ccc(N4CCOCC4)cc3)C2=O)c1 (stereo not drawn)	-2	-14	/	7	29*	/
CC(=O)N1CCc2cc(S(=O)(=O)N3CCCCC3C)ccc21 (stereo not drawn)	7	35*	3	34	-1	-7
C[C@@H](NC(=O)c1nc[nH]c1C(=O)N1CCN(c2ccccc2)CC1)c1ccccc1	-5	22*	2	-10	/	/
OCCCc1n[nH]c(=S)n1-c1ccccc1	1	23*	7	5	22	2
O=C(NNc1c(Cl)cccc1Cl)c1c(F)cccc1Cl	-1	-10	-5	2	-1	-7
O=C(NCCCN1CCCCCC1)c1ccc(CS(=O)(=O)Cc2ccccc2F)o1	-3	30*	-11	1	0	24
COc1ccc(-n2nc(C(=O)NCC(=O)NC3CCCCCC3)c3ccccc3c2=O)c(OC)c1	2	19*	-2	-1	-7	5
C=CCN1C(=O)/C(=C2/Sc3ccccc3N2CC)SC1=S	0	77*	-1	-9	3	2
O=C1C=C(NCc2ccco2)C2(CCCCC2)O1	7	23*	2	-4	1	7
Cc1cc(C(=O)NC(C)C2CCCO2)cs1 (stereo not drawn)	3	44*	/	7	1	16
SMILES	m5-HT2A agonist	NRP1-CendR mod	sPLA2-III inh	Arrestin-AP2 inh	M18AAP inhibitor	Lipid droplet
NC(=O)/C(N=Nc1ccccc1)=N/Nc1ccccc1	2	3	8	6	/	/
CCOC(=O)c1sc(N)c(C(=O)OCC)c1C	-1	9	-4	-7	-6	-15
CN1/C(=C\C(=O)C[n+]2ccc3ccccc3c2)C(C)(C)c2ccccc21	0	-2	-27	3	-5	-18
Cc1ccc2[nH]c(=O)c(CN(Cc3ccc4c(c3)OCO4)Cc3nnnn3Cc3ccco3)cc2c1	-5	-30	-23	6	6	-42
N=C1/C(=C\c2coc3ccc(O)cc3c2=O)C(=O)N=C2SC=CN12	-2	133	-8	10	49*	-5
CCOc1ccc(C(=O)OCC(=O)NCc2ccccc2)cc1OCC	-5	-2	-6	28	/	/
O=C(NCCCN1CCN(c2ccccc2F)CC1)C1CCN(S(=O)(=O)c2cccs2)CC1	15*	-10	-4	4	4	/
COc1ccccc1/C=C/CN1CCSCC1	-3	30*	7	-10	-6	2
Cc1sc(-n2c(C)cc(/C=C3\SC(=S)NC3=O)c2C)c(C#N)c1C	-2	-192	1	24	22	-8
COc1ccc(Cl)cc1-c1cc(C(=O)Nc2ccc(C(C)(C)C)cc2)[nH]n1	-3	-5	-10	/	/	/
CSc1nnc(-c2cc(Br)ccc2N=Cc2c(C)[nH]n(-c3ccccc3)c2=O)c(=O)[nH]1	-1	18*	3	-11	1	-2
O=C(C=Cc1ccccc1)c1ccc([N+](=O)[O-])cc1	-8	18*	4	-6	/	/
COc1ccc(-c2ccc(C(=O)Nc3cccc(NS(C)(=O)=O)c3)c3occc23)c(C)c1	-1	-9	-15	/	/	/
Cc1c(C(=O)Nc2ccc(OC(F)(F)F)cc2)sc2nc3n(c(=O)c12)CCC3	8	44*	5	14	0	/
COc1ccc(CNS(=O)(=O)CC2NCCc3ccccc32)cc1 (stereo not drawn)	/	/	0	/	/	/
O=C(NCCN1CCc2ccccc2C1)Nc1ccc([N+](=O)[O-])cc1	5	0	21*	35	9	-3
Cn1c(=O)c(C(=O)COC(=O)c2cc(-c3ccccc3)nc3ccccc23)c(N)n(Cc2ccccc2)c1=O	/	/	/	/	6	-5
COc1cccc(-n2nnc3c(=O)n(CC(=O)OCc4ccccc4)cnc32)c1	-3	26*	3	-2	-1	12
Nc1nc(Sc2c([N+](=O)[O-])cc(C(F)(F)F)cc2[N+](=O)[O-])n[nH]1	-1	-12	3	12	-92	-12
C[C@@H]1COc2cc(N3CCSCC3)ccc2S(=O)(=O)N1C	/	/	0	/	/	/
CC1=CC(C)(C)NC(=S)N1c1ccc(N(C)C)cc1	-1	24*	19	3	/	/
NC(N)=N/N=C/c1ccc(OS(=O)(=O)c2ccccc2)cc1	-5	1	-8	21	4	-1
CCOc1ccc(NC(=S)Nc2ccc(OC)cc2)cc1	-2	6	8	-3	6	-2
O=C(CSc1nnc(-c2cccs2)o1)c1cccc([N+](=O)[O-])c1	/	/	-42	/	/	/
CC(C)c1c(O)ccc2c1CC[C@H]1C(C)(C)CCC[C@]21C	45*	3	-5	-2	/	/
